From PubChem BioAssay
MrgX1 antag: blocks BAM8-22 activation of human MrgX1 receptor; Q96LB2; B-score at 10 µM; AID 588676; MRGX1-HEK293 calcium flux, Fluo-4, BAM8-22 antagonism; active compounds read low; hit rate 1.3% among 310,000;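 active = calcium-response B-score plate-corrected more than 3 library SD below zero, starting fluorescence within 5 deviations, no agonist response on first addition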;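 note: peak minus trough fluorescence over baseline after final BAM8-22 challenge near maximal dose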
Target sequence (Q96LB2 whole entry, looked up): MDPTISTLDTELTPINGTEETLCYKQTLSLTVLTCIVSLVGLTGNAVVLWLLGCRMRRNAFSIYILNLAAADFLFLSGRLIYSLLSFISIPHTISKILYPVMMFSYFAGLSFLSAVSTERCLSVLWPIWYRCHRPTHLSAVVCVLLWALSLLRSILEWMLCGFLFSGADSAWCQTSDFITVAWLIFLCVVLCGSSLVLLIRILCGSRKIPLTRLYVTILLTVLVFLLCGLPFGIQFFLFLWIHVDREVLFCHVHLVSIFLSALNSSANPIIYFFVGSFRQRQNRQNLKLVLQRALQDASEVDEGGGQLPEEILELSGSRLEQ
MrgX1 agonist: human MrgX1 receptor agonism, primary screen; AID 588627; MrgX1-HEK293 cells, Fluo-4 calcium fluorescence, agonist mode; active compounds read high; Q96LB2; B-score at 10 µM; hit rate 0.44% among 310,000;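 active = calcium response B-score plate-corrected fluorescence ratio at least 3 library SD, with starting fluorescence B-score inside 5 SD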
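Material: HEK293 cells stably expressing human MrgX1 receptor | Quantity: 15,000 cells per well | Times: Cells plated overnight, dye loaded 0.5 h 37 °C, 0.5 h room temperature | Measured by: Kinetic Fluo-4 NW fluorescence of intracellular calcium | Control set: Positive and negative controls per plate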
MrgX1 allo act: allosterically activates human MrgX1 receptor signaling. Q96LB2. MrgX1-HEK293, Fluo-4 calcium flux, FDSS; active compounds read high. B-score at 10 µM. hit rate 0.63% among 310,000. AID 588675;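 active = plate-corrected calcium response at least 3 library SD above typical, normal starting fluorescence, not activating the receptor alone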;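 note: compound read alongside a low EC10 to EC30 dose of BAM8-22 agonist; peak minus trough fluorescence over baseline measured at the second addition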
RGS4 act: RGS4 potentiation or activation; HEK293 M3R/inducible RGS4, carbachol calcium flux Fluo4; active compounds read low; B-score at 10 µM; hit rate 0.92% among 310,000;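 active = B-score of the integrated calcium signal more than 4 SD below the library mean, with starting fluorescence not abnormally high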;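 note: negative B-score means reduced calcium response which marks RGS4 activation or potentiation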
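Assay system: Inducible-RGS4 HEK293 cells carrying M3 receptor | Schedule: Compound preincubation 20 min at room temperature before agonist | Signal: Kinetic calcium fluorescence imaging with Fluo4-AM dye, 2 µM | Read-out basis: B score from integrated fluorescence ratio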
RGS4 inh: human RGS4 inhibition | hit rate 0.45% among 310,000 | B-score at 10 µM | HEK293 M3R/RGS4 inducible, Fluo-4 calcium flux; active compounds read high; triggered by carbachol at its EC20;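 active = B-score, a plate-corrected calcium signal, over three deviations above library mean, with baseline fluorescence within five deviations of library mean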;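 note: RGS4 expression induced by doxycycline in cells with stable M3 receptor; B-score is computed from the integrated fluorescence ratio over baseline after carbachol; higher B-score means a larger calcium signal and so more RGS4 inhibition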
Target sequence (P49798 whole entry, looked up): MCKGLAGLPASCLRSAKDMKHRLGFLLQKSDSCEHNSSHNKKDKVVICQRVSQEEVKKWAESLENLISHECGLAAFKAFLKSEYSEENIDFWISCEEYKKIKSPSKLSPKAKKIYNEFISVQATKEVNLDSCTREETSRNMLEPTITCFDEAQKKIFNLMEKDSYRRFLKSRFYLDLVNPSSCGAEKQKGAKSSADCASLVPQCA
MrgX1 ant reconf: reconfirmed antagonist of human MrgX1 receptor signaling; MrgX1-HEK293, BAM8-22 calcium flux, Fluo-4; active compounds read low; shares compounds with MrgX1 antag; hit rate 19% among 2,300; remaining BAM8-22 calcium response % of control (active compounds read low), % at 10 µM;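 active = remaining agonist calcium response no higher than 100% minus 3 SD of agonist-only control wells, with starting fluorescence near control levels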;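 note: agonist BAM8-22 given at a near maximal EC90 to ECmax level; peak minus minimum fluorescence divided by baseline after agonist addition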
HEK293 Ca flux: counter-screen for MrgX1 antagonists: effect in parental HEK293 cells | AID 624111 | hit rate 2% among 4,000 | fluorescence ratio F(max-min)/F0 at 10 µM | shares compounds with MrgX1 antag | Fluo-4 calcium fluorescence, FDSS;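 active = duplicate-averaged calcium fluorescence ratio at least three times the standard deviation of buffer wells, a nonspecific response in parental cells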
HEK293 Ca counter: activity in parental HEK293 cells without MrgX1; shares compounds with MrgX1 antag; parental HEK293 calcium flux, Fluo-4 fluorescence ratio; active compounds read high; fluorescence ratio F(max-min)/F0 at 10 µM; hit rate 0.4% among 4,000; AID 624114;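 active = calcium fluorescence ratio, averaged over duplicates, at least 3 SD of the buffer-well ratio, meaning a nonspecific response in receptor-free cells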;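 note: untransfected parental HEK293 lacking MrgX1 used as counterscreen for MrgX1 allosteric activators; fluorescence change taken during the second addition on a kinetic imager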
HEK293 Ca cntr2: counter-screen for MrgX1 activators: effect in parental HEK293 cells. hit rate 8.7% among 4,000. fluorescence ratio F(max-min)/F0 at 10 µM. shares compounds with MrgX1 antag. Fluo-4 calcium fluorescence (FDSS); active compounds read high;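 active = calcium fluorescence ratio at least three times the spread of buffer wells, meaning a non-specific response in parental cells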
* hit, by the source's call; i = inactive; / = no result shown. Hits are enriched below; roughly 3.5% of the tested compounds scored in any of these assays.

SMILES | MrgX1 antag | MrgX1 agonist | MrgX1 allo act | RGS4 act | RGS4 inh | MrgX1 ant reconf | HEK293 Ca flux | HEK293 Ca counter | HEK293 Ca cntr2
Cc1nc(-c2ccccc2)nc2sc(C(=O)c3ccc(F)cc3)c(N)c12 | -4.62* | i | i | i | i | 77.8%* | i | i | i
COc1cccc(C(=O)Nc2cccc(-c3nnc(-c4ccco4)o3)c2)c1 | -5.51* | i | i | i | i | 59.6%* | i | i | i
Cc1nn(-c2ccccc2)c2c1C(c1ccc([N+](=O)[O-])cc1)C(C#N)=C(N)O2 (centres undefined) | i | i | i | i | i | / | / | / | /
CCOC(=O)c1ccccc1NC(=O)N[C@@H](C)C(=O)OC | -4.57* | i | i | i | i | i | i | i | i
O=C(NC1CC1)C1CCN(S(=O)(=O)c2cc(Cl)ccc2Cl)CC1 | -5.39* | i | i | i | i | i | i | i | i
Cc1[nH]c2ccccc2c(=O)c1CN1CCCCC1 | -6.81* | i | i | i | i | i | i | i | i
CCN(CC(=O)Nc1ccc2c(c1)OCCO2)C(=O)c1ccc(C)c(S(=O)(=O)N2CCOCC2)c1 | i | i | i | i | i | / | / | / | /
O=C(O)C(NS(=O)(=O)c1ccc(F)cc1)c1ccccc1 (centres undefined) | i | i | i | i | i | / | / | / | /
COc1cccc(CN2C[C@]34C=C[C@@H](C[C@@H]3S2(=O)=O)O4)c1 | i | i | i | i | i | / | / | / | /
CN(C)CCC1c2ccc(Cl)cc2CCc2cccnc21 (centres undefined) (tested in a mixture with another compound) | i | i | i | i | i | / | / | / | /
CN1C2CCC1CC(NC(=O)c1ccc(Cl)cc1)C2 (centres undefined) | i | i | i | i | i | / | / | / | /
COc1ccc(F)cc1S(=O)(=O)NCc1ccccc1 | i | i | i | i | i | / | / | / | /
COc1ccccc1N1CCN(C(=O)CN(c2ccc(C)c(C)c2)S(C)(=O)=O)CC1 | -4.75* | i | i | i | i | i | i | i | i
O=c1c2ccccc2[nH]c(=S)n1CCCN1CCN(c2ccccc2)CC1 | i | i | i | i | i | / | / | / | /
COc1ccc(NC(=O)CNS(=O)(=O)c2cccc3nonc23)c(OC)c1 | -5.66* | i | i | i | i | i | i | i | i
O=C(Nc1ncc([N+](=O)[O-])s1)c1ccc2c(c1)OCO2 | i | i | i | i | i | / | / | / | /
CCOc1ccccc1NC(=O)NNS(=O)(=O)c1cc(OC)ccc1OC | i | i | i | i | i | / | / | / | /
Cc1ccc(S(=O)(=O)c2nc(-c3cccs3)oc2SCC(N)=O)cc1 | -7.12* | i | i | i | i | i | i | i | i
Cc1nn(Cc2ccc(F)cc2)c2sc(C(=O)Nc3nccs3)cc12 | -4.68* | i | i | i | i | i | i | i | i
O=C(NCCc1ccccc1)NC1CCCCC1 | -4.8* | i | i | i | i | i | i | i | i
Cn1c(=O)c(=O)n(C)c2cc(S(=O)(=O)Nc3ccc4c(c3)OCCO4)ccc21 | -5.86* | i | i | i | i | i | i | i | i
COc1ccc2nc(-n3c(C)ccc3C)sc2c1 | -5.99* | i | i | i | i | i | i | i | i
CCc1ccccc1NC(=O)c1cccc(NC(=O)/C=C/c2ccco2)c1 | i | i | i | i | i | / | / | / | /
NS(=O)(=O)c1ccc(CCNC(=O)C(=O)NCC2OCCN2S(=O)(=O)c2ccc(F)cc2)cc1 (centres undefined) | i | i | i | i | i | / | / | / | /
CCOC(=O)c1sc2cc([N+](=O)[O-])cc(SCC(C)C)c2c1N | -10* | i | i | i | i | i | 0.598* | i | i
SMILES | MrgX1 antag | MrgX1 agonist | MrgX1 allo act | RGS4 act | RGS4 inh | MrgX1 ant reconf | HEK293 Ca flux | HEK293 Ca counter | HEK293 Ca cntr2
Cc1cccc(NS(=O)(=O)c2cc(C(=O)OCC(=O)Nc3cc(C)on3)ccc2C)c1 | -5.02* | i | i | i | i | i | i | i | i
COc1ccc(Cc2nc3ccc(C(=O)NCC(C)(C)OC)cc3o2)cc1 | -6.31* | i | i | i | i | i | i | i | i
CN1CCN(c2ccccc2NC(=O)c2ccc(-c3ccccc3[N+](=O)[O-])o2)CC1 | i | i | i | i | i | / | / | / | /
COC(=O)CC1COc2ccccc2N1C(=O)c1cc(OC)c(OC)c(OC)c1 (centres undefined) | -4.99* | i | i | i | i | i | i | i | i
CC(OC(=O)c1ccncc1)C(=O)NC1CCCC1 (centres undefined) | -10.1* | i | i | i | i | i | i | i | i
Cc1ccc(CCNC(=O)C2CC(c3ccc(C(F)(F)F)cc3)=NO2)cc1 (centres undefined) | i | i | i | i | i | / | / | / | /
CCc1cc2ccccc2nc1SCC(=O)N1CCN(C(=O)c2ccco2)CC1 | / | / | / | i | i | / | / | / | /
O=C(O)COc1ccc(Cl)cc1CO | -4.75* | i | i | i | i | i | i | i | i
COc1ccc(C(=O)N2CCC(O)(c3ccc(Cl)cc3)CC2)cc1OC | i | i | i | i | i | / | / | / | /
CCCSc1ccc([C@H]2N[C@@](CC(C)C)(C(=O)OC)[C@H]3C(=O)N(C)C(=O)[C@@H]23)cc1 | i | i | i | i | i | / | / | / | /
CC1CN(CCn2cnc3c(N)ncnc32)CC(C)O1 (centres undefined) | i | i | i | i | i | / | / | / | /
CCCCNC(=O)N1CCOCCOCCN(C(=O)NCCCC)CCOCC1 | -4.62* | i | i | i | i | i | i | i | i
COCC(=O)Nc1nnc(COc2ccc(Cl)cc2)s1 | -7.07* | i | i | i | i | i | i | i | i
O=C(Cn1nnc(-c2ccc(CN3CCOCC3)cc2)n1)N(c1ccccc1)c1ccccc1 | -8.58* | i | i | i | i | i | i | i | i
O=C(CN1CCC(c2nc3ccccc3s2)CC1)NCc1ccccc1 | -5.41* | i | i | i | i | i | i | i | i
CN(C)S(=O)(=O)c1cccc(NC(=O)c2ccc(COc3ccccc3)cc2)c1 | -4.8* | i | i | -7.22* | i | 56.8%* | i | i | i
